Activity calls are given as the source filed them. The calls are words filed in the database; no cut-off is given here.
Legend:
[1] = Inhibition of Escherichia coli BL21(DE3) Glycine-tRNA synthetase alpha subunit/Glycine-tRNA synthetase beta subunit assessed as reduction in tRNA aminoacylation preincubated for 10 mins with Escherichia coli tRNA and 14C-labeled glycine followed by ATP addition by liquid scintillation counting method; details: read-out: Ki(app)
Outline: (§1)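 Purified E. coli aaRS, expressed in Rosetta 2 (DE3) pLysS: ileRS 50 nM, tyrRS 0.5 nM, leuRS 2.5 nM, aspRS, serRS and glyRS 2 nM each. Buffer was 20 mM Tris, 100 mM KCl, 10 mM MgCl2, 5 mM β-mercaptoethanol, pH 7.5. Enzyme was preincubated 10 min at 37°C with serially diluted compound, 50 µM 14C-amino acid, 2 mg/ml tRNA and pyrophosphatase. Reaction was started with 500 µM ATP and quenched within the linear zone, then TCA-precipitated and counted. Ki app came from Greco-Hakala fits.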

Escherichia coli K-12 = test: (§2) Inhibition of Glycyl-tRNA synthetase in Escherichia coli K-12 BW28357 S30 extract assessed as reduction in tRNA aminoacylation at 2.5 uM preincubated for 5 mins followed by Escherichia coli tRNA and 14C-labeled glycine addition measured after 5 mins by liquid scintillation counting method
Outline: (§3)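 E. coli K-12 BW28357 cells were grown in LB to A600 0.5, washed in 20 mM Tris.HCl, 10 mM MgCl2, 100 mM KCl, pH 8.0, then sonicated in the same buffer plus 1 mM DTT. The lysate was spun at 15,000 g. Inhibitor (2.5 µM) was preincubated with extract for 5 min. Aminoacylation mix: 30 mM Tris pH 8.0, 5 g/L E. coli tRNA, 3 mM ATP, 8 mM MgCl2, 40 µM 14C-amino acid. Reaction ran at room temperature. TCA precipitation after 5 min, then scintillation counting. Activity was expressed relative to the no-compound control, average of three experiments.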

Kocuria rhizophila = test: Antibacterial activity against Kocuria rhizophila ATCC 9341 up to 100 uM after 18 to 24 hrs by two fold serial dilution method; assay type: functional, organism-based; details: DC2201
Outline: (§4)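 Broth microdilution, twofold series from 100 µM down to 0.39 µM, in LB medium. MIC50 was taken as the lowest concentration giving 50% growth inhibition after 18-24 h incubation at 37.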

Staphylococcus aureus = test: Antibacterial activity against Staphylococcus aureus ATCC 65381 up to 100 uM after 18 to 24 hrs by two fold serial dilution method; assay type: functional, organism-based; outline: as §4
[2] = test system: Staphylococcus epidermidis; test: Antibacterial activity against Staphylococcus epidermidis RP62A up to 100 uM after 18 to 24 hrs by two fold serial dilution method; assay type: functional, organism-based; outline: as §4
Escherichia coli = test: Antibacterial activity against Escherichia coli NCIB 8743 up to 100 uM after 18 to 24 hrs by two fold serial dilution method; assay type: functional, organism-based; outline: as §4
Pseudomonas aeruginosa = test: Antibacterial activity against Pseudomonas aeruginosa PAO1 up to 100 uM after 18 to 24 hrs by two fold serial dilution method; assay type: functional, organism-based; outline: as §4
Aspartate--tRNA ligase = Aspartate--tRNA ligase (Escherichia coli (strain K12), UniProt P21889); test: Inhibition of Escherichia coli BL21(DE3) Aspartyl-tRNA synthetase assessed as reduction in tRNA aminoacylation preincubated for 10 mins with Escherichia coli tRNA and 14C-labeled aspartic acid followed by ATP addition by liquid scintillation counting method; details: read-out: Ki(app); outline: as §1
[3] = target: Aspartate--tRNA ligase (Escherichia coli (strain K12)) (UniProt P21889); test: Inhibition of Aspartate-tRNA synthetase in Escherichia coli K-12 BW28357 S30 extract assessed as reduction in tRNA aminoacylation at 2.5 uM preincubated for 5 mins followed by Escherichia coli tRNA and 14C-labeled aspartic acid addition measured after 5 mins by liquid scintillation counting method; outline: as §3
[4] = target: Serine--tRNA ligase (Escherichia coli (strain K12)) (UniProt P0A8L1); test: Inhibition of Serine-tRNA synthetase in Escherichia coli K-12 BW28357 S30 extract assessed as reduction in tRNA aminoacylation at 2.5 uM preincubated for 5 mins followed by Escherichia coli tRNA and 14C-labeled serine addition measured after 5 mins by liquid scintillation counting method; outline: as §3
Serine--tRNA ligase = Serine--tRNA ligase (Escherichia coli (strain K12), UniProt P0A8L1); test: Inhibition of Escherichia coli BL21(DE3) Seryl-tRNA synthetase assessed as reduction in tRNA aminoacylation preincubated for 10 mins with Escherichia coli tRNA and 14C-labeled serine followed by ATP addition by liquid scintillation counting method; details: read-out: Ki(app); outline: as §1
Leucine--tRNA ligase = Leucine--tRNA ligase (Escherichia coli (strain K12), UniProt P07813); test: Inhibition of Escherichia coli BL21(DE3) Leucyl-tRNA synthetase assessed as reduction in tRNA aminoacylation preincubated for 10 mins with Escherichia coli tRNA and 14C-labeled leucine followed by ATP addition by liquid scintillation counting method; details: read-out: Ki(app)
Isoleucine--tRNA ligase = Isoleucine--tRNA ligase (Escherichia coli K-12, UniProt P00956); test: Inhibition of Escherichia coli BL21(DE3) Isoleucyl-tRNA synthetase assessed as reduction in tRNA aminoacylation preincubated for 10 mins with Escherichia coli tRNA and 14C-labeled isoleucine followed by ATP addition by liquid scintillation counting method; details: read-out: Ki(app); outline: as §1
[5] = target: Isoleucine--tRNA ligase (Escherichia coli K-12) (UniProt P00956); test: as §2, with “Isoleucyl-tRNA” for “Glycyl-tRNA”, “isoleucine” for “glycine”, “method relative to control” for “method”; outline: as §3
Tyrosine--tRNA ligase = target: T1, Tyrosine--tRNA ligase (Escherichia coli (strain K12), UniProt P0AGJ9); test: Inhibition of Escherichia coli BL21(DE3) Tyrosyl-tRNA synthetase assessed as reduction in tRNA aminoacylation preincubated for 10 mins with Escherichia coli tRNA and 14C-labeled tyrosine followed by ATP addition by liquid scintillation counting method; details: read-out: Ki(app); outline: as §1
T1 sequence (P0AGJ9 whole entry): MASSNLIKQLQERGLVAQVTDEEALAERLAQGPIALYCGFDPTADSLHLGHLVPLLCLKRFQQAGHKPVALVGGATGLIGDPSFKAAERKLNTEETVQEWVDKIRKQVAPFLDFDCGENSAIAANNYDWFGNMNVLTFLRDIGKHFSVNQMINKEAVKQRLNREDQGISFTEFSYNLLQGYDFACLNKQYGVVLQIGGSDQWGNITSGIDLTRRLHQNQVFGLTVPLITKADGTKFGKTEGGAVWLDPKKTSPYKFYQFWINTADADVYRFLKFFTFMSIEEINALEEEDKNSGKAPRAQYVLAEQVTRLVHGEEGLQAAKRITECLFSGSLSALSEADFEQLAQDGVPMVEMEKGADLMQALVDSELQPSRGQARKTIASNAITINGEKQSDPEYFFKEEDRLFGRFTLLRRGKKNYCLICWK

[6] = target: T2, Tyrosine--tRNA ligase (Escherichia coli (strain K12)) (UniProt P0AGJ9); test: as §2, with “Tyrosyl-tRNA” for “Glycyl-tRNA”, “tyrosine” for “glycine”, “method relative to control” for “method”; outline: as §3
T2 sequence (whole entry): T1 sequence (P0AGJ9 whole entry)

Sequence of Isoleucine--tRNA ligase (P00956 whole entry): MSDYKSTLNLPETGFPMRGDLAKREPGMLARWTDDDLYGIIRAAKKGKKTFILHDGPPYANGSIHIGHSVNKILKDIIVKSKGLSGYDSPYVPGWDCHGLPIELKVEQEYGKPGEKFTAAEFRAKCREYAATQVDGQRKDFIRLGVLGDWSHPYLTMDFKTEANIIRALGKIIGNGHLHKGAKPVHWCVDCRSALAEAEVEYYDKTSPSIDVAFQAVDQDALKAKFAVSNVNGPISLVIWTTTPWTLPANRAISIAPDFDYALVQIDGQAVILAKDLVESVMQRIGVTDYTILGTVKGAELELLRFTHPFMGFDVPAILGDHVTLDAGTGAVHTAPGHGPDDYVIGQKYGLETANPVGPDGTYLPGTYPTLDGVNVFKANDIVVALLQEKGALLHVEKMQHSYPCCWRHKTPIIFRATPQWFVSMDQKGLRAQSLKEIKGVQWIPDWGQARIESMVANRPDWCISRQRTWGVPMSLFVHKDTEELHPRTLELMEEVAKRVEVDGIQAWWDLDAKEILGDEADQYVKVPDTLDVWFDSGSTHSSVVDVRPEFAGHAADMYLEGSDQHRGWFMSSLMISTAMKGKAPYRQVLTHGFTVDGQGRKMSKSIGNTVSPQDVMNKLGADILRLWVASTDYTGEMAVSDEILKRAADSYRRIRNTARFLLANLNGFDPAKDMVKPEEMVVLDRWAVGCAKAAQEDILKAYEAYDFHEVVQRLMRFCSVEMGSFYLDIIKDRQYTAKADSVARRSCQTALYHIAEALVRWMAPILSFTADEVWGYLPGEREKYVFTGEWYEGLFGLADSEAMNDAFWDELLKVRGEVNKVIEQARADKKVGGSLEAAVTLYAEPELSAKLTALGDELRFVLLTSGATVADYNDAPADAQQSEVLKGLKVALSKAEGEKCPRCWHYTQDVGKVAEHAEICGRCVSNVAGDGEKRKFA
Sequence of Isoleucine--tRNA ligase (Escherichia coli K-12) (P00956 whole entry): as above
Sequence of Serine--tRNA ligase (P0A8L1 whole entry): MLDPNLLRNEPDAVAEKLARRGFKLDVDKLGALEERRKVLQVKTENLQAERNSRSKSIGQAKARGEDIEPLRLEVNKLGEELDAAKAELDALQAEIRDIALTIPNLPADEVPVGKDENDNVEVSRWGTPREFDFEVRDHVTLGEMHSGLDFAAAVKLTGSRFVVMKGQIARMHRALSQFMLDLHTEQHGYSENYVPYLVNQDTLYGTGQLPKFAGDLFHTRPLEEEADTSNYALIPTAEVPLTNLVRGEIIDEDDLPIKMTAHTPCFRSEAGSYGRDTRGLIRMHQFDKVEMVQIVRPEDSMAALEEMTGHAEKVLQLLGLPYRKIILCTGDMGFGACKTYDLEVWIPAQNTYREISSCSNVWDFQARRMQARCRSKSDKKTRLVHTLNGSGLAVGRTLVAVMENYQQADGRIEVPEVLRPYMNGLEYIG
Sequence of Serine--tRNA ligase (Escherichia coli (strain K12)) (P0A8L1 whole entry, looked up): as the sequence (P0A8L1 whole entry) above
Sequence of Aspartate--tRNA ligase (P21889 whole entry): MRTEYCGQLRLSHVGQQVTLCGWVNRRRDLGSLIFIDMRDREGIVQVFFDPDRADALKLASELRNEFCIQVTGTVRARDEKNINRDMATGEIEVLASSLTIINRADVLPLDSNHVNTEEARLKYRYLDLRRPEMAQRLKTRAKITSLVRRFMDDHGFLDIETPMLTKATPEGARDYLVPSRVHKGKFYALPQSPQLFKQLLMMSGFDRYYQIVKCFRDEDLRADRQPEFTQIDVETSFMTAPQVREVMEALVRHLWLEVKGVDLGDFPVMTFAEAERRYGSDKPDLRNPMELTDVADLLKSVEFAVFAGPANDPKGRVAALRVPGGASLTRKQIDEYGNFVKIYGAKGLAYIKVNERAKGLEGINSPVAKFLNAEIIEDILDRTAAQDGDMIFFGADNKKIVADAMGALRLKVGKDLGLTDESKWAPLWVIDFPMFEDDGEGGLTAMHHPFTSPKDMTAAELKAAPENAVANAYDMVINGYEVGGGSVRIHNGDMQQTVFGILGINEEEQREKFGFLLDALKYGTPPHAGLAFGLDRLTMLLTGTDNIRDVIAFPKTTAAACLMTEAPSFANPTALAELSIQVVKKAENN
Sequence of Aspartate--tRNA ligase (Escherichia coli (strain K12)) (P21889 whole entry, looked up): as the sequence (P21889 whole entry) above
Sequence of Leucine--tRNA ligase (P07813 whole entry): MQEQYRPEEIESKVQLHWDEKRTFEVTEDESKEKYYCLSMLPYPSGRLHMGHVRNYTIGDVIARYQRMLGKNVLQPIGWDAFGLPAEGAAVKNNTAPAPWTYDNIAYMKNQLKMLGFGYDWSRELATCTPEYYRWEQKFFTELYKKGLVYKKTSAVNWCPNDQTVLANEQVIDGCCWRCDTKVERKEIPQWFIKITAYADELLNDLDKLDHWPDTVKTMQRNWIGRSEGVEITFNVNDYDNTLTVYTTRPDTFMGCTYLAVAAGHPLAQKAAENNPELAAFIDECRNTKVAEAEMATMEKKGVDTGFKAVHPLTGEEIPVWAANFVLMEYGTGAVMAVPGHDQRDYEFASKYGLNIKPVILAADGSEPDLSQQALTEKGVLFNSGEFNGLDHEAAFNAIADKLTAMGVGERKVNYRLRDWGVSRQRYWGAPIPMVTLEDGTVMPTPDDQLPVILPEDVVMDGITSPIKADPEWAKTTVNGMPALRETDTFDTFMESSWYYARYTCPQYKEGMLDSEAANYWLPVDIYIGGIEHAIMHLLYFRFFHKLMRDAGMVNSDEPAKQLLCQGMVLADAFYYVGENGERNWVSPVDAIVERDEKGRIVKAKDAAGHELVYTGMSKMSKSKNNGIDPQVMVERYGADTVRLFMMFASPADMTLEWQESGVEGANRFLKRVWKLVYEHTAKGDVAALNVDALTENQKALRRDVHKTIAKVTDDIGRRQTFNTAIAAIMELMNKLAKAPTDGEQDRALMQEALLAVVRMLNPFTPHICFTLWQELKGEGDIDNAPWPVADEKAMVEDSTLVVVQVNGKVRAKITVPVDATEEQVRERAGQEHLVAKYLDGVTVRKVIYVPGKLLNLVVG

NCC(=O)NS(=O)(=O)OC[C@H]1O[C@@H](n2cnc3c(N)nccc32)[C@H](O)[C@@H]1O
Ki [1]: > 2000 nM
inhibition (Escherichia coli K-12): inactive
Activity (Kocuria rhizophila): inactive
Activity (Staphylococcus aureus): inactive
Activity [2]: inactive
Activity (Escherichia coli): inactive
Activity (Pseudomonas aeruginosa): inactive

Nc1nccc2c1ncn2[C@@H]1O[C@H](COS(=O)(=O)NC(=O)[C@@H](N)CC(=O)O)[C@@H](O)[C@H]1O
Ki (Aspartate--tRNA ligase): 25.3 nM
inhibition [3]: inactive
Activity (Kocuria rhizophila): inactive
Activity (Staphylococcus aureus): inactive
Activity [2]: inactive
Activity (Escherichia coli): inactive
Activity (Pseudomonas aeruginosa): inactive

Nc1ncnc2c1ncn2[C@@H]1O[C@H](COS(=O)(=O)NC(=O)[C@@H](N)CO)[C@@H](O)[C@H]1O
Activity (Kocuria rhizophila): inactive
Activity (Staphylococcus aureus): inactive
inhibition [4]: Active
Ki (Serine--tRNA ligase): 0.18 nM
Activity [2]: inactive
Activity (Escherichia coli): inactive
Activity (Pseudomonas aeruginosa): inactive

NCC(=O)NS(=O)(=O)OC[C@H]1O[C@@H](n2cnc3c(N)ncnc32)[C@H](O)[C@@H]1O
Ki [1]: 148 nM
inhibition (Escherichia coli K-12): Active
Activity (Kocuria rhizophila): inactive
Activity (Staphylococcus aureus): inactive
Activity [2]: inactive
Activity (Escherichia coli): inactive
Activity (Pseudomonas aeruginosa): inactive

Nc1nccc2c1ncn2[C@@H]1O[C@H](COS(=O)(=O)NC(=O)[C@@H](N)CO)[C@@H](O)[C@H]1O
Activity (Kocuria rhizophila): inactive
Activity (Staphylococcus aureus): inactive
inhibition [4]: inactive
Ki (Serine--tRNA ligase): 523 nM
Activity [2]: inactive
Activity (Escherichia coli): inactive
Activity (Pseudomonas aeruginosa): inactive

CC(C)C[C@H](N)C(=O)NS(=O)(=O)OC[C@H]1O[C@@H](n2cnc3c(N)ncnc32)[C@H](O)[C@@H]1O
Activity (Kocuria rhizophila): inactive
Activity (Staphylococcus aureus): inactive
Activity [2]: inactive
Activity (Escherichia coli): inactive
Activity (Pseudomonas aeruginosa): inactive

CC(C)C[C@H](N)C(=O)NS(=O)(=O)OC[C@H]1O[C@@H](n2cnc3c(N)nccc32)[C@H](O)[C@@H]1O
Activity (Kocuria rhizophila): inactive
Ki (Leucine--tRNA ligase): 0.654 nM
Activity (Staphylococcus aureus): inactive
Activity [2]: inactive
Activity (Escherichia coli): inactive
Activity (Pseudomonas aeruginosa): inactive

CC[C@H](C)[C@H](N)C(=O)NS(=O)(=O)OC[C@H]1O[C@@H](n2cnc3c(N)ncnc32)[C@H](O)[C@@H]1O
Activity (Kocuria rhizophila): inactive
Activity (Staphylococcus aureus): inactive
Activity [2]: inactive
Activity (Escherichia coli): inactive
Ki (Isoleucine--tRNA ligase): 1.92 nM
inhibition [5]: Active
Activity (Pseudomonas aeruginosa): inactive

Nc1ncnc2c1ncn2[C@@H]1O[C@H](COS(=O)(=O)NC(=O)[C@@H](N)CC(=O)O)[C@@H](O)[C@H]1O
Ki (Aspartate--tRNA ligase): 0.052 nM
inhibition [3]: Active
Activity (Kocuria rhizophila): inactive
Activity (Staphylococcus aureus): inactive
Activity [2]: inactive
Activity (Escherichia coli): inactive
Activity (Pseudomonas aeruginosa): inactive

CC[C@H](C)[C@H](N)C(=O)NS(=O)(=O)OC[C@H]1O[C@@H](n2cnc3c(N)nccc32)[C@H](O)[C@@H]1O
Activity (Kocuria rhizophila): inactive
Activity (Staphylococcus aureus): inactive
Activity [2]: inactive
Activity (Escherichia coli): inactive
Ki (Isoleucine--tRNA ligase): 213 nM
inhibition [5]: 40 to 50%
Activity (Pseudomonas aeruginosa): inactive

Nc1nccc2c1ncn2[C@@H]1O[C@H](COS(=O)(=O)NC(=O)[C@@H](N)Cc2ccc(O)cc2)[C@@H](O)[C@H]1O
Ki (Tyrosine--tRNA ligase): 29.9 nM
Activity (Kocuria rhizophila): inactive
Activity (Staphylococcus aureus): inactive
inhibition [6]: 40 to 50%
Activity [2]: inactive
Activity (Escherichia coli): inactive
Activity (Pseudomonas aeruginosa): inactive

Nc1ncnc2c1ncn2[C@@H]1O[C@H](COS(=O)(=O)NC(=O)[C@@H](N)Cc2ccc(O)cc2)[C@@H](O)[C@H]1O
Ki (Tyrosine--tRNA ligase): 2.93 nM
Activity (Kocuria rhizophila): inactive
Activity (Staphylococcus aureus): inactive
inhibition [6]: Active
Activity [2]: inactive
Activity (Escherichia coli): inactive
Activity (Pseudomonas aeruginosa): inactive

Source: ChEMBL document CHEMBL4196034, “Family-wide analysis of aminoacyl-sulfamoyl-3-deazaadenosine analogues as inhibitors of aminoacyl-tRNA synthetases” (Eur J Med Chem, 2018)
